ChEMBL document CHEMBL1140884, “Oligodeoxyribonucleotide-based antagonists for Toll-like receptors 7 and 9” (2009)
Activity calls are given as the source filed them. The calls are words filed in the database; no cut-off is given here.

Columns and labels:
[1] = test system: PBMC; experiment: Induction of TNFalpha secretion in human PBMC; type: functional, cell-based
How it was run: (§1)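 Human PBMCs (5×10^6/mL; 1×10^6 per well) were cultured 24 h with TLR9 agonist 5 µg/mL or TLR7/8 agonist 100 µg/mL, alone or with antagonist at 1:4. Compounds were dissolved in PBS. Supernatant cytokines were measured by Luminex human 25-plex bead assay. One representative donor of six.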

[2] = test system: PBMC; experiment: Induction of MIG secretion in human PBMC; type: functional, cell-based; how it was run: as §1
[3] = test system: PBMC; experiment: Inhibition of 5'-TCTGTCRTTCT-X-TCTTRCTGTCT-5'-induced cytokines secretion in human PBMC at 1:5 agonist to drug ratio; type: functional, cell-based
How it was run: (§2)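 Human PBMCs isolated from healthy volunteer blood by Ficoll gradient, cultured at 1×10^6/200 μL in supplemented RPMI 1640 with 10% heat-inactivated FBS. Treated for 24 h with agonist and/or antagonist dissolved in PBS; TLR9 agonist at 5 μg/mL, TLR7/8 agonist at 100 μg/mL. Supernatant cytokines/chemokines by Luminex human 25-plex bead assay; unstimulated cells as control.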

[4] = biological target: T1, Toll-like receptor 9 (Homo sapiens) (UniProt Q9NR96); experiment: Antagonist activity at TLR9 in human PBMC assessed as inhibition of 5'-TCTGTCRTTCT-X-TCTTRCTGTCT-5'-induced NF-kappaB activation at 40 ug/mL treated 1 hr before induction measured after 2 hrs; type: functional
T1 sequence (whole entry): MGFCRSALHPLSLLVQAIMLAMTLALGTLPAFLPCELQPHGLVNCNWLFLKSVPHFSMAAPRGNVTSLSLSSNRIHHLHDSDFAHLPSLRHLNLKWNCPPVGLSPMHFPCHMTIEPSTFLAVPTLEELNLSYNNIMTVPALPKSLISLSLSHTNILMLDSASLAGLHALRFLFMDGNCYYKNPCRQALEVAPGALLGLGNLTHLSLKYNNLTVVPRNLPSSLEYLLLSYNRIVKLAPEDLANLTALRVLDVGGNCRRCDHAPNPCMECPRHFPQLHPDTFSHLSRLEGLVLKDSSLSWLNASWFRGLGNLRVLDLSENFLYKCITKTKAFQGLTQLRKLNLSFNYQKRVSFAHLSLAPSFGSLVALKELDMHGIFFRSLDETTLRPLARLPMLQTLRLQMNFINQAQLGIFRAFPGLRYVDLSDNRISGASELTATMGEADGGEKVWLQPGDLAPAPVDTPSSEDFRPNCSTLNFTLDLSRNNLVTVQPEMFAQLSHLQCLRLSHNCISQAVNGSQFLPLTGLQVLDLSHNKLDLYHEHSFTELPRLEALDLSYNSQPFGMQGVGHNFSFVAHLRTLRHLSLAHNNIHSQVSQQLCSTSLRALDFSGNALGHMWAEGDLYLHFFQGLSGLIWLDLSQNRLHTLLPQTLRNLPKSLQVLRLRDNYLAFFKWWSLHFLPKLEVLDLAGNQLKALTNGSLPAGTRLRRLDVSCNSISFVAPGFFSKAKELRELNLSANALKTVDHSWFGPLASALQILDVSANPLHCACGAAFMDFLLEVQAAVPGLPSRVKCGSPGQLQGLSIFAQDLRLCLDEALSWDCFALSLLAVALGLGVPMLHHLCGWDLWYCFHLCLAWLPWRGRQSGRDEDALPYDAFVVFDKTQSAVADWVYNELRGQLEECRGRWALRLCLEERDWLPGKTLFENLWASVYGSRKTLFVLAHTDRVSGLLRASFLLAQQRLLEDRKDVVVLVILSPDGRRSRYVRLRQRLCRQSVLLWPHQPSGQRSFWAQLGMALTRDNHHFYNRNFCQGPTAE
How it was run: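 Human PBMCs plated at 1×10^7 cells/well were preincubated with antagonist at the indicated concentrations for 1 h. TLR9 or TLR7/8 agonist was then added for 2 h. Nuclear extracts were analysed for NF-κB by EMSA. One representative donor of three.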

[5] = test system: PBMC; experiment: Induction of IFNalpha secretion in human PBMC; type: functional, cell-based; how it was run: as §1
[6] = biological target: Toll-like receptor 7 (Homo sapiens) (UniProt Q9NYK1); experiment: Antagonist activity at TLR7/8 in human PBMC assessed as inhibition of 5'-UGCUGUUCUG-X-GUCUUGUCGU-5'-induced NF-kappaB activation in human PBMC at 400 ug/mL treated 1 hr before induction measured after 2 hrs
[7] = test system: PBMC; experiment: Induction of MIP1beta secretion in human PBMC; type: functional, cell-based; how it was run: as §1
[8] = test system: PBMC; experiment: Inhibition of 5'-UGCUGUUCUG-X-GUCUUGUCGU-5'-induced chemokines secretion in human PBMC at 1:5 agonist to drug ratio; type: functional, cell-based; how it was run: as §2
[9] = test system: PBMC; experiment: Induction of IL12 secretion in human PBMC; type: functional, cell-based; how it was run: as §1
[10] = test system: PBMC; experiment: Inhibition of 5'-UGCUGUUCUG-X-GUCUUGUCGU-5'-induced cytokines secretion in human PBMC at 1:5 agonist to drug ratio; type: functional, cell-based; how it was run: as §2
[11] = test system: PBMC; experiment: Induction of IL6 secretion in human PBMC; type: functional, cell-based; how it was run: as §1
[12] = biological target: T2, Toll-like receptor 9 (Mus musculus) (UniProt Q9EQU3); experiment: Agonist activity at mouse TLR9 expressed in HEK293 cells assessed as activation of NF-kappaB at 10 ug/mL by SEAP reporter gene assay; type: functional, cell-based
T2 sequence (whole entry): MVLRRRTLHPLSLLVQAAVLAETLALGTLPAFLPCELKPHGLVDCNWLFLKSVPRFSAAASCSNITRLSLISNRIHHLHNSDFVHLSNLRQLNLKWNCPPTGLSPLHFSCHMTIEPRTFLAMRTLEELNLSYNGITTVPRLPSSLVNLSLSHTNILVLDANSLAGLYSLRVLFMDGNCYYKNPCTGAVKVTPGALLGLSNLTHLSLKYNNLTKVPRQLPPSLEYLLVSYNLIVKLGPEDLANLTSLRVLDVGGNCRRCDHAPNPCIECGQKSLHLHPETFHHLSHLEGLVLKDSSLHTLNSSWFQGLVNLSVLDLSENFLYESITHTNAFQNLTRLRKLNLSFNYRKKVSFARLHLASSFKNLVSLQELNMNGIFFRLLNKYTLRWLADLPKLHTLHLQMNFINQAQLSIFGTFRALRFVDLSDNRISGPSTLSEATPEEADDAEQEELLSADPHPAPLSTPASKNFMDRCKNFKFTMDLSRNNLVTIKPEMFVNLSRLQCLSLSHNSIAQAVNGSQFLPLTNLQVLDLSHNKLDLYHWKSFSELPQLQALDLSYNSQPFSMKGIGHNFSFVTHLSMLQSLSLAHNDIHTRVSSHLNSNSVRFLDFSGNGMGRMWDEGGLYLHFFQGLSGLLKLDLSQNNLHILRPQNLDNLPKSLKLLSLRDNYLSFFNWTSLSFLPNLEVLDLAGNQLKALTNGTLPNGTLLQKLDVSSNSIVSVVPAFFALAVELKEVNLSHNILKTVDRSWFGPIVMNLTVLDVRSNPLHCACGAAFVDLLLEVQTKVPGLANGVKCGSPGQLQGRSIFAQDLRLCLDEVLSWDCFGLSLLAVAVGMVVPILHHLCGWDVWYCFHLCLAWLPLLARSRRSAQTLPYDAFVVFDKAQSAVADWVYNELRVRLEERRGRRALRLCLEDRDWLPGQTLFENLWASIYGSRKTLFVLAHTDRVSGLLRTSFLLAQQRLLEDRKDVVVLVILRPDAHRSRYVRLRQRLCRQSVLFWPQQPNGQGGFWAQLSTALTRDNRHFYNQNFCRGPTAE
How it was run: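 HEK293 cells stably expressing mouse TLR9 were transiently transfected with a SEAP reporter for 6 h. Compounds were added at 10 µg/mL for 18 h. SEAP was read with Quanti-Blue substrate and expressed as fold change in NF-κB activity.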

[13] = test system: PBMC; experiment: Induction of MCP1 secretion in human PBMC; type: functional, cell-based; how it was run: as §1
[14] = test system: PBMC; experiment: Induction of IFN-gamma secretion in human PBMC; type: functional, cell-based; how it was run: as §1
[15] = test system: PBMC; experiment: Inhibition of 5'-TCTGTCRTTCT-X-TCTTRCTGTCT-5'-induced human PBMC proliferation treated 72 hrs before induction; type: functional, cell-based
[16] = test system: PBMC; experiment: (§3) Induction of IP10 secretion in human PBMC; type: functional, cell-based; how it was run: as §1
[17] = test system: PBMC; experiment: Inhibition of 5'-TCTGTCRTTCT-X-TCTTRCTGTCT-5'-induced chemokines secretion in human PBMC at 1:5 agonist to drug ratio; type: functional, cell-based; how it was run: as §2
[18] = biological target: T2, Toll-like receptor 9 (Mus musculus); experiment: Antagonist activity at mouse TLR9 expressed in HEK293 cells assessed as inhibition of 5'-CTATCTGTCGTTCTCTGT-3'-induced NF-kappaB activation by SEAP reporter gene assay; type: functional, cell-based
How it was run: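 Mouse TLR9-HEK293 cells were transfected with a SEAP reporter for 6 h. They were then stimulated for 18 h with agonist (0.25 or 0.5 µg/mL) plus increasing antagonist concentrations or set agonist:antagonist ratios. Quanti-Blue read-out, reported as % NF-κB activity with agonist alone as 100%.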

[19] = test system: PBMC; experiment: as §3; type: functional, cell-based; how it was run: as §1; remark: listed apart in the source
[20] = biological target: T1, Toll-like receptor 9 (Homo sapiens); experiment: Agonist activity at TLR9 in human PBMC assessed as NF-kappaB activation at 5 ug/mL; type: functional
How it was run: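 Human PBMCs from healthy-donor blood (Ficoll) plated at 1×10^7 cells/well, stimulated for 2 h. Nuclear extracts analysed for NF-κB binding by EMSA on native polyacrylamide gels with autoradiography. One representative donor of three.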

Sequence of Toll-like receptor 7 (Homo sapiens) (Q9NYK1 whole entry, looked up): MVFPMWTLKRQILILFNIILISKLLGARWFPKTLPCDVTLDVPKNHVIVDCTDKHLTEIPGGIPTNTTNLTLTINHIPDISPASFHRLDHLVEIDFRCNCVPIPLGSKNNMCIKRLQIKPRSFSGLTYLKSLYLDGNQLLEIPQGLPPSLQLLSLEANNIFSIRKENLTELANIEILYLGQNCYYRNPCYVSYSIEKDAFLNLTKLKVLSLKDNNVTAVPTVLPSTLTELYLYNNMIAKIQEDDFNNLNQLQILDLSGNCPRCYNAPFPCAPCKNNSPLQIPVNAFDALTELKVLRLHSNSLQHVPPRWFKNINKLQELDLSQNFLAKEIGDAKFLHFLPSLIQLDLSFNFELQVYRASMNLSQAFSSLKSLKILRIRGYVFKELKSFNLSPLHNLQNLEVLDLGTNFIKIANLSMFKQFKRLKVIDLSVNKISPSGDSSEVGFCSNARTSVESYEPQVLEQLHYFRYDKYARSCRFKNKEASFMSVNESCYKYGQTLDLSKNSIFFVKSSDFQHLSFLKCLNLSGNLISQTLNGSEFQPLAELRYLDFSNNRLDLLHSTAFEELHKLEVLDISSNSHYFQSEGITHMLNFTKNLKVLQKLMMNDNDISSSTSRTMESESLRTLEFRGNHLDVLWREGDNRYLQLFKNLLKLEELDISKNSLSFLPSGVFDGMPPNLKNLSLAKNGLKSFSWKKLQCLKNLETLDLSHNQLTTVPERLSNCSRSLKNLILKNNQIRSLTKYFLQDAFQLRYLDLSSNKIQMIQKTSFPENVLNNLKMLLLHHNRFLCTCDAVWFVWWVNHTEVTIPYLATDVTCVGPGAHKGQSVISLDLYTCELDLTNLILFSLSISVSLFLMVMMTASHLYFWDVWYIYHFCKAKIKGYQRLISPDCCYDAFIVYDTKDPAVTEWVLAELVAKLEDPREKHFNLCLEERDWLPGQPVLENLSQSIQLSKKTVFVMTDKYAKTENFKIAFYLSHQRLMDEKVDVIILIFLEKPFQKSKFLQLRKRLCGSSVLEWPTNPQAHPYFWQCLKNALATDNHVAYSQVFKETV

CO[C@@H]1[C@H](OP(=O)(S)OC[C@H]2O[C@@H](n3ccc(N)nc3=O)C[C@@H]2OP(=O)(S)OC[C@H]2O[C@@H](n3ccc4c(=O)[nH]c(N)nc43)C[C@@H]2OP(=O)(S)OC[C@H]2O[C@@H](n3cc(C)c(=O)[nH]c3=O)C[C@@H]2OP(=O)(S)OC[C@H]2O[C@@H](n3cc(C)c(=O)[nH]c3=O)C[C@@H]2OP(=O)(S)OC[C@H]2O[C@@H](n3ccc(N)nc3=O)C[C@@H]2OP(=O)(S)OC[C@H]2O[C@@H](n3cc(C)c(=O)[nH]c3=O)C[C@@H]2OP(=O)(S)OC[C@H]2O[C@@H](n3ccc(N)nc3=O)C[C@@H]2OP(=O)(S)OC[C@H]2O[C@@H](n3cc(C)c(=O)[nH]c3=O)C[C@@H]2OP(=O)(S)OC[C@H]2O[C@@H](n3cnc4c(=O)[nH]c(N)nc43)C[C@@H]2OP(=O)(S)OC[C@H]2O[C@@H](n3cc(C)c(=O)[nH]c3=O)C[C@@H]2O)[C@@H](COP(=O)(S)O[C@H]2[C@@H](OC)[C@H](n3cnc4c(=O)[nH]c(N)nc43)O[C@@H]2COP(=O)(S)O[C@H]2C[C@H](n3cc(C)c(=O)[nH]c3=O)O[C@@H]2COP(=O)(S)O[C@H]2C[C@H](n3ccc(N)nc3=O)O[C@@H]2COP(=O)(S)O[C@H]2C[C@H](n3cc(C)c(=O)[nH]c3=O)O[C@@H]2COP(=O)(S)O[C@H]2C[C@H](n3cnc4c(N)ncnc43)O[C@@H]2COP(=O)(S)O[C@H]2C[C@H](n3cc(C)c(=O)[nH]c3=O)O[C@@H]2COP(=O)(S)O[C@@H]2[C@H](O)[C@@H](n3ccc(N)nc3=O)O[C@H]2CO)O[C@H]1n1ccc(=O)[nH]c1=O (stereo not given in full)
Activity [1]: inactive
Activity [2]: inactive
Activity [3]: Active
Activity [4]: Active
Activity [5]: inactive
Activity [6]: Active
Activity [7]: inactive
Activity [8]: Active
Activity [9]: inactive
Activity [10]: Active
Activity [11]: inactive
Activity [12]: inactive
Activity [13]: inactive
Activity [14]: inactive
Activity [15]: Active
Activity [16]: inactive
Activity [17]: Active
Activity [18]: Active
Activity [19]: inactive

Cc1cn([C@H]2C[C@H](OP(=O)(S)OC[C@H]3O[C@@H](n4ccc(N)nc4=O)C[C@@H]3OP(=O)(S)OC[C@H]3O[C@@H](n4cc(C)c(=O)[nH]c4=O)C[C@@H]3OP(=O)(S)OC[C@H]3O[C@@H](n4cnc5c(=O)[nH]c(N)nc54)C[C@@H]3OP(=O)(S)OC[C@H]3O[C@@H](n4cc(C)c(=O)[nH]c4=O)C[C@@H]3OP(=O)(S)OC[C@H]3O[C@@H](n4ccc(N)nc4=O)C[C@@H]3OP(=O)(S)OC[C@H]3O[C@@H](n4ccc5c(N)ncnc54)C[C@@H]3OP(=O)(S)OC[C@H]3O[C@@H](n4cc(C)c(=O)[nH]c4=O)C[C@@H]3OP(=O)(S)OC[C@H]3O[C@@H](n4cc(C)c(=O)[nH]c4=O)C[C@@H]3OP(=O)(S)OC[C@H]3O[C@@H](n4ccc(N)nc4=O)C[C@@H]3OP(=O)(S)OC[C@H]3O[C@@H](n4cc(C)c(=O)[nH]c4=O)C[C@@H]3OP(=O)(S)OCC(O)COP(=O)(S)O[C@H]3C[C@H](n4cc(C)c(=O)[nH]c4=O)O[C@@H]3COP(=O)(S)O[C@H]3C[C@H](n4ccc(N)nc4=O)O[C@@H]3COP(=O)(S)O[C@H]3C[C@H](n4cc(C)c(=O)[nH]c4=O)O[C@@H]3COP(=O)(S)O[C@H]3C[C@H](n4cc(C)c(=O)[nH]c4=O)O[C@@H]3COP(=O)(S)O[C@H]3C[C@H](n4ccc5c(=O)[nH]c(N)nc54)O[C@@H]3COP(=O)(S)O[C@H]3C[C@H](n4ccc(N)nc4=O)O[C@@H]3COP(=O)(S)O[C@H]3C[C@H](n4cc(C)c(=O)[nH]c4=O)O[C@@H]3COP(=O)(S)O[C@H]3C[C@H](n4cnc5c(=O)[nH]c(N)nc54)O[C@@H]3COP(=O)(S)O[C@H]3C[C@H](n4cc(C)c(=O)[nH]c4=O)O[C@@H]3COP(=O)(S)O[C@H]3C[C@H](n4ccc(N)nc4=O)O[C@@H]3COP(=O)(S)O[C@H]3C[C@H](n4cc(C)c(=O)[nH]c4=O)O[C@@H]3CO)[C@@H](CO)O2)c(=O)[nH]c1=O (stereo not given in full)
Activity [1]: Active
Activity [2]: Active
Activity [20]: Active
Activity [5]: Active
Activity [7]: Active
Activity [9]: Active
Activity [11]: Active
Activity [13]: Active
Activity [14]: Active
Activity [16]: Active
Activity [19]: Active
